Measured values: PubChem BioAssay
The other results are listed elsewhere or left out. Active and inactive are the calls of the source. Unless noted, how the calls were made is not given here.

Tests used:
[1] = inhibition of Brca1/Bard1 split-luciferase complementation, confirmation, counter-screen for Mdm2/MdmX interaction inhibitor project, luminescence, single concentration (AID 504668); conditions: Brca1/Bard1 bimolecular luciferase complementation counterscreen, at 8 µM, stronger effect = higher value
PEG-3 [2] = biological target: PEG-3 (UniProt Q6IN02); assay: Peg3 promoter luciferase inhibitors, potency, dose response, cell-based, HeLa, CREF/GAPDH counter-screen panel (AID 624167); conditions: CREF/GAPDH counter-screens; HeLa PEG-Prom luciferase reporter, overnight, run 1, dose range 1, at 100 µM (top of the series) unless noted
Sequence of PEG-3 (Q6IN02 whole entry, looked up): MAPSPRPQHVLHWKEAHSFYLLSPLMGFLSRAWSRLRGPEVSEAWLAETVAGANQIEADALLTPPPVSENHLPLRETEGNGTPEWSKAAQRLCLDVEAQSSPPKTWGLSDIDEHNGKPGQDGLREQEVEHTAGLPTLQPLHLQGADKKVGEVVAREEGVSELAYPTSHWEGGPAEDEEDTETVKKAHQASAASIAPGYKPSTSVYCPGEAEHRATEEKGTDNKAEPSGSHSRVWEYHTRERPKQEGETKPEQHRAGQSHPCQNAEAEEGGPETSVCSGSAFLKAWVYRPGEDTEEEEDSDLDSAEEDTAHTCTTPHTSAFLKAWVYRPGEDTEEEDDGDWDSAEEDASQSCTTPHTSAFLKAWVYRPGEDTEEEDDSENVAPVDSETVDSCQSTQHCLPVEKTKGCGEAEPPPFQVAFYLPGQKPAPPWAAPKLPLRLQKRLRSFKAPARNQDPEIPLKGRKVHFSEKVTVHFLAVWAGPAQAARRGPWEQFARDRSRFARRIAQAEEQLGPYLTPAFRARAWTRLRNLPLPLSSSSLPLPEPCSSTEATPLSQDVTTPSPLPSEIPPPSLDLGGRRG

PEG-3 [3] = biological target: PEG-3 (UniProt Q6IN02); assay: as above; conditions: CREF/GAPDH counter-screens; HeLa PEG-Prom luciferase reporter, overnight, run 2, dose range 1, at 100 µM (top of the series) unless noted
Rat fibroblasts (CREF) [4] = assay: as above; conditions: CREF/GAPDH counter-screens; run 1, dose range 1, at 100 µM (top of the series)
Rat fibroblasts (CREF) [5] = assay: as above; conditions: CREF/GAPDH counter-screens; run 2, dose range 1, at 100 µM (top of the series)
[6] = inhibitors of PAF-induced NF-kB signaling, retest, confirmation, cell-based, GFP fluorescence, single concentration (AID 602472; in the data active means inhibition above about 40%;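 further: stimulus PAF is a Pseudomonas aeruginosa filtrate and not platelet activating factor; plate controls were DMSO wells with stimulus for no effect and unstimulated DMSO wells for full effect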); conditions: KKLEB CF airway cells, overnight, at 5 µM, stronger effect = higher value
Method in brief: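 Material: KKLEB immortalized cystic fibrosis airway epithelial cells with NFkB-GFP reporter; Buffer or medium: medium with 2% FBS for cells, serum-free medium for stimulus; Times: 2 h pretreatment, overnight stimulation; Signal: GFP fluorescence; Compound dosing: 5 µM single dose.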

[7] = inhibitors of PAF-induced NFkB signaling in CF airway cells, dose response, cell-based, uHTS hits, panel, cytotoxicity readout (AID 624344); conditions: CF bronchial epithelial cells, PAF-induced NFkB reporter inhibition, with PAF, run 1; at 79 µM (top of the series) unless noted
[8] = as above; conditions: CF bronchial epithelial cells, PAF-induced NFkB reporter inhibition, with PAF, run 2; at 79 µM (top of the series) unless noted
[9] = biological target: Tumor necrosis factor receptor superfamily member 10B (Homo sapiens) (UniProt O14763); assay: caspase-8 TRAIL sensitization, hit retest, confirmation, cell-based, NB7+caspase-8, with/without TRAIL, luminescence panel (AID 651596; in the data active means activity above about 50%); conditions: NB7 neuroblastoma + caspase-8, TRAIL sensitization, luminescence viability, with TRAIL, mean of runs, at 10 µM, stronger effect = higher value
Sequence of Tumor necrosis factor receptor superfamily member 10B (Homo sapiens) (O14763 whole entry, looked up): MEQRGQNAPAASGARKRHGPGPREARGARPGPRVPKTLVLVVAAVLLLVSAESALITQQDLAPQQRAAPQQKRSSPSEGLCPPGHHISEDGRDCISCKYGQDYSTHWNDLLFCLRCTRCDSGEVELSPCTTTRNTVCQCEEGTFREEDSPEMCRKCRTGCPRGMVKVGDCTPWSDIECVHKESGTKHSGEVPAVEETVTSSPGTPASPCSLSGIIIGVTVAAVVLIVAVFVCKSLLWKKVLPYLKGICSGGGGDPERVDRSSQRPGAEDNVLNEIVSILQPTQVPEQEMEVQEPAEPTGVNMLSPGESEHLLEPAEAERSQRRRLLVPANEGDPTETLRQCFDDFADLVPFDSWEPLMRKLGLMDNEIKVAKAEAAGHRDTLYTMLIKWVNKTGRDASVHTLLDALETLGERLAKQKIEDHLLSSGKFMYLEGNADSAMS

[10] = as above; conditions: NB7 neuroblastoma + caspase-8, without TRAIL, luminescence viability, without TRAIL, mean of runs, at 10 µM

Structure (SMILES): Nc1nonc1-n1nnc(C(=O)N/N=C/c2cc(Br)ccc2O)c1CNc1ccccc1
- inhibition [1]: 30.5% (active)
- inhibition (PEG-3 [2]): 89.3%
- inhibition (PEG-3 [3]): 81.9%
- inhibition (Rat fibroblasts (CREF) [4]): 54.5%
- inhibition (Rat fibroblasts (CREF) [5]): 59.3%

Structure (SMILES): COc1cccc(/C=N/NC(=O)c2c(C)nc3ccc(Cl)cn23)c1O
- inhibition [1]: 34.5% (active)
- inhibition (PEG-3 [2]): 59.6%
- inhibition (PEG-3 [3]): 61.9%
- inhibition (Rat fibroblasts (CREF) [4]): 44.7%
- inhibition (Rat fibroblasts (CREF) [5]): 46.7%

Structure (SMILES): Cc1cc(C=C2C(=O)c3ccccc3C2=O)c(C)n1-c1ccccc1
- inhibition [1]: 34.3% (active)
- inhibition (PEG-3 [2]): 62.9%
- inhibition (PEG-3 [3]): 80.6%

Structure (SMILES): CC(C)c1ccc(-c2nc3ccccc3s2)cc1
- inhibition [1]: 35.8% (active)
- inhibition (PEG-3 [2]): 99.1%
- inhibition (PEG-3 [3]): 99.1%

Structure (SMILES): O=C(COc1ccc(F)cc1Cl)Nc1nc(-c2ccccn2)cs1
- inhibition [1]: 33.8% (active)

Structure (SMILES): COc1cc(/C=C/C(=O)N2CCC=CC2=O)cc(OC)c1OC
- inhibition [1]: 26.8% (active)
- inhibition (PEG-3 [2]): 99.1%
- inhibition (PEG-3 [3]): 96.1%

Structure (SMILES): O=C(/C=C/c1ccccc1)NC(NC(=S)Nc1cccc(Cl)c1)C(Cl)(Cl)Cl (stereo unspecified)
- inhibition [1]: 25.6% (active)
- inhibition (PEG-3 [2]): 98.2%
- inhibition (PEG-3 [3]): 99.4%

Structure (SMILES): Brc1ccc2ncnc(NCc3cccnc3)c2c1
- inhibition [1]: 26.8% (active)
- inhibition [6]: 69.2% (active)
- inhibition [7]: 105%
- inhibition [8]: 94.9%

Structure (SMILES): Cc1nnc(NC(=O)Nc2ccc(Cl)c(Cl)c2)s1
- inhibition [1]: 33.4% (active)
- inhibition [6]: 68% (active)
- inhibition [7]: 91.7%
- inhibition [8]: 87.1%

Structure (SMILES): Cc1cc(C(=O)Nc2ccc(Cl)cc2)c(C)n1-c1ccccc1
- inhibition [1]: 30.6% (active)

Structure (SMILES): CCC(=O)NC(c1ccc(C)cc1)c1ccc2cccnc2c1O (stereo unspecified)
- inhibition [1]: 23.7% (active)
- inhibition (PEG-3 [2]): -12.7%
- inhibition (PEG-3 [3]): 50.5%
- inhibition (Rat fibroblasts (CREF) [4]): 16.7%
- inhibition (Rat fibroblasts (CREF) [5]): 31.4%

Structure (SMILES): O=C(N/N=C\c1c(O)ccc2ccccc12)c1cncc(Br)c1
- inhibition [1]: 26.8% (active)
- inhibition (PEG-3 [2]): 82.3%
- inhibition (PEG-3 [3]): 79.4%
- inhibition (Rat fibroblasts (CREF) [4]): 78.3%
- inhibition (Rat fibroblasts (CREF) [5]): 79.5%

Structure (SMILES): O=C(CCn1cnc(-c2ccccc2)c1-c1ccccc1)N/N=C/c1ccccc1O
- inhibition [1]: 25.7% (active)
- inhibition (PEG-3 [2]): 100%
- inhibition (PEG-3 [3]): 101%
- inhibition (Rat fibroblasts (CREF) [4]): 86.7%
- inhibition (Rat fibroblasts (CREF) [5]): 94.1%

Structure (SMILES): O=C(O)c1cccc(COc2ccc3c(c2)CCC3)c1
- inhibition [1]: 24.1% (active)
- inhibition (PEG-3 [2]): 98.5%
- inhibition (PEG-3 [3]): 99.1%
- inhibition (Rat fibroblasts (CREF) [4]): 91.1%
- inhibition (Rat fibroblasts (CREF) [5]): 89.3%

Structure (SMILES): Cc1ccc2oc(/N=C(\N)NC(=O)C(C)(C)C)nc2c1
- inhibition [1]: 31.8% (active)
- inhibition (PEG-3 [2]): 98%
- inhibition (PEG-3 [3]): 94.5%
- inhibition (Rat fibroblasts (CREF) [4]): 82.5%
- inhibition (Rat fibroblasts (CREF) [5]): 79.9%

Structure (SMILES): O=C(NC1=NCCS1)C1COc2ccccc2O1 (stereo unspecified)
- inhibition [1]: 34% (active)
- inhibition (PEG-3 [2]): 96.4%
- inhibition (PEG-3 [3]): 97.6%
- inhibition (Rat fibroblasts (CREF) [4]): 86.9%
- inhibition (Rat fibroblasts (CREF) [5]): 87.4%

Structure (SMILES): COc1ccc(C(O)(CC(C)C)C(CN2CCOCC2)c2ccccc2)cc1 (stereo unspecified)
- inhibition [1]: 30.5% (active)
- inhibition (PEG-3 [2]): 100%
- inhibition (PEG-3 [3]): 100%

Structure (SMILES): O=C(/C=C/c1cccc([N+](=O)[O-])c1)n1cnc2ccccc21
- inhibition [1]: 24.6% (active)
- inhibition [7]: 102%
- inhibition [8]: 111%

Structure (SMILES): COc1ccc(C(=O)CN2C(=O)c3ccccc3S2(=O)=O)cc1
- inhibition [1]: 25.5% (active)
- inhibition (PEG-3 [2]): 99.1%
- inhibition (PEG-3 [3]): 97.6%
- inhibition (Rat fibroblasts (CREF) [4]): 96.6%
- inhibition (Rat fibroblasts (CREF) [5]): 97.6%
- activity [9]: 70.2%
- activity [10]: 70.8%

Structure (SMILES): COc1cc2cncc(Cc3ccc(Cl)cc3)c2cc1OC
- inhibition [1]: 26.2% (active)
- inhibition [7]: 104%
- inhibition [8]: 109%

Structure (SMILES): Cc1ccc(NC(=O)Nc2nnc(-c3ccncc3)s2)cc1C
- inhibition [1]: 23.3% (active)
- inhibition [7]: 102%
- inhibition [8]: 114%

Structure (SMILES): COc1ccc(-c2csc3ncnc(NCCO)c23)cc1
- inhibition [1]: 26.2% (active)
- inhibition [7]: 104%
- inhibition [8]: 113%

Structure (SMILES): CCOC(=O)Nc1ccc2c(c1)N(C(=O)CCN(CC)CC)c1ccccc1S2=O (stereo unspecified)
- inhibition [1]: 29.9% (active)
- inhibition [7]: 102%
- inhibition [8]: 107%

Structure (SMILES): Cc1cc(C(=O)COC(=O)c2ccccc2O)c(C)n1CC1CCCO1 (stereo unspecified)
- inhibition [1]: 35.8% (active)
- inhibition (PEG-3 [2]): 99.1%
- inhibition (PEG-3 [3]): 101%
- inhibition (Rat fibroblasts (CREF) [4]): 99.6%
- inhibition (Rat fibroblasts (CREF) [5]): 99.2%
- activity [9]: 91.2%
- activity [10]: 88.9%

Structure (SMILES): CCC(C)Oc1cc(-c2ccnc(Nc3cccc(Cl)c3)n2)ccn1 (stereo unspecified)
- inhibition [1]: 25.4% (active)
- inhibition [7]: 102%
- inhibition [8]: 117%

Structure (SMILES): Cc1ccc(C(=O)O/N=C(\N)c2ccccn2)cc1
- inhibition [1]: 34% (active)
- inhibition (PEG-3 [2]): 102%
- inhibition (PEG-3 [3]): 100%
- inhibition (Rat fibroblasts (CREF) [4]): 100%
- inhibition (Rat fibroblasts (CREF) [5]): 101%

Structure (SMILES): c1ccc(-c2noc(-c3ccc4c(c3)OCO4)n2)nc1
- inhibition [1]: 29.3% (active)
- inhibition (PEG-3 [2]): 91.3%
- inhibition (PEG-3 [3]): 94.5%
- inhibition (Rat fibroblasts (CREF) [4]): 95.9%
- inhibition (Rat fibroblasts (CREF) [5]): 95.7%
- activity [9]: 93.2%
- activity [10]: 93.7%

Structure (SMILES): COc1ccc(C(NC(C)=O)c2ccc3cccnc3c2O)c(OC)c1 (stereo unspecified)
- inhibition [1]: 31.2% (active)
- inhibition (PEG-3 [2]): 64.7%
- inhibition (PEG-3 [3]): 59.9%
- inhibition (Rat fibroblasts (CREF) [4]): -4.86%
- inhibition (Rat fibroblasts (CREF) [5]): 50.2%

Structure (SMILES): Cc1ccc(-c2nnc(SCC(=O)Nc3ccccc3F)o2)cc1
- inhibition [1]: 32.6% (active)
- inhibition (PEG-3 [2]): 98.6%
- inhibition (PEG-3 [3]): 94.7%
- inhibition (Rat fibroblasts (CREF) [4]): 97.2%
- inhibition (Rat fibroblasts (CREF) [5]): 97.2%
- activity [9]: 83%
- activity [10]: 83.2%

Structure (SMILES): O=C(NCCc1ccccc1)c1ccc2c(c1)OCCO2
- inhibition [1]: 27.8% (active)
- inhibition (PEG-3 [2]): 94.6%
- inhibition (PEG-3 [3]): 97.9%
- inhibition (Rat fibroblasts (CREF) [4]): 99%
- inhibition (Rat fibroblasts (CREF) [5]): 98.4%
- activity [9]: 89.7%
- activity [10]: 90.2%

Structure (SMILES): Cc1cccc(Nc2ncnc3ccc(Br)cc23)c1
- inhibition [1]: 25.6% (active)
- inhibition [7]: 103%
- inhibition [8]: 110%

Structure (SMILES): COc1ccc(C(NC(=O)C(C)C)c2ccc3cccnc3c2O)cc1 (stereo unspecified)
- inhibition [1]: 28.9% (active)
- inhibition (PEG-3 [2]): 67.9%
- inhibition (PEG-3 [3]): 60.6%
- inhibition (Rat fibroblasts (CREF) [4]): 75.6%
- inhibition (Rat fibroblasts (CREF) [5]): 61.5%
